These results are taken from the RNAGym collection of RNA variant scans (doi:10.1038/nmeth.2970).

B1: NELF-E aptamer (parent)
chain: CCCAACGACUGCCGAGCGAGAUUACGCUUGAGCGCCCCACUGAGGAUGCCCACGGGCGAUUGGGGCACGG

What is called Kd is the concentration at which binding is half-saturated.

The variants in the data set derive from B1. In words: HiTS-RAP. The settings on record: with NELF-E (Drosophila). Put shortly: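 Aptamer DNA templates carrying a T7 promoter and ter site were sequenced on an Illumina GAIIx flowcell, then transcribed in situ by T7 RNA polymerase and halted by GST-Tus (30 minutes, 37°C). Clusters were imaged after 30-minute room-temperature equilibration with NELF-E-mOrange at 0.064 to 1000 nM in HEPES binding buffer, and only the first binding curve was used. Intensities were normalised to sequencing intensity and averaged per sequence. Kd came from weighted Hill fits, keeping fits with variance below 1,000,000.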
For the variant C13G G55C, the Kd stood at 7.94 nM.
Under C13G G55U stands 7.38 nM; under C13G G55A, 6.77 nM.
The figure for C12G A15U is 6.36 nM.
Under C12G A15G stands 6.14 nM; under C12U U41G, 6.2 nM; under C13A U29G, 5.66 nM.
For C12G G16U, the dissociation constant (Kd) turned out to be 7.23 nM.
The figure for C12G U41G is 5.67 nM; for C13G G62U it is 7.22 nM.
The figure for C13G G62A is 32.4 nM; for G11U C51U it is 6.67 nM.
Under C12G C53U stands 5.74 nM; under G11U C37U, 7.71 nM.
For the variant C12G C66U, the dissociation constant (Kd) worked out at 6.17 nM.
In the case of G11A C13G, the dissociation constant (Kd) was 6.15 nM.
The figure for G11A C13U is 5.33 nM.
The figure for C12G C33U is 6 nM.
Turning to C13G C40G, the Kd came out at 5.72 nM.
The figure for C12U A31G is 6.76 nM; for G11A G14A it is 6.34 nM; for G11A G14U it is 6.48 nM.
The figure for C13G U29C is 4.94 nM.
On to C13G U29G, for which the equilibrium dissociation constant (Kd) is 4.95 nM.
For the variant C13G U29A, the equilibrium dissociation constant (Kd) worked out at 4.9 nM.
Under G11U G63U stands 8.25 nM; under G11U G63A, 19.4 nM; under C13G A52U, 16.9 nM.
As to C13G A52G, the Kd amounted to 4.96 nM.
For the variant C12G A52U, the Kd turned out to be 16.2 nM.
Under C12G A52G stands 5.15 nM; under C12G G64A, 8.49 nM; under G11U C53U, 3.96 nM.
The figure for C13G C17U is 5.43 nM; for C13G C17G it is 4.68 nM; for C13U A19U it is 5 nM.
Under C13U A19G stands 6.42 nM; under C12U U22G, 5.99 nM; under C13G G32A, 4.64 nM.
On to C13U U41G, for which the equilibrium dissociation constant (Kd) worked out at 5.56 nM.
The figure for G11A U41G is 6.14 nM.
Under G11A U41A stands 77 nM.
Under G11A U41C stands 83.6 nM.
Turning to C12G C36U, the dissociation constant Kd is 7.29 nM.
Take C12G U29C: the Kd was determined as 6.33 nM.
The figure for C12G U29A is 5.65 nM; for C12G U29G it is 5.61 nM; for C12G G48A it is 9.02 nM.
The figure for C13U U23G is 4.9 nM; for G11U U61A it is 41.1 nM; for G11U U61C it is 64.3 nM.
The figure for G11U U41G is 6.22 nM.
In the case of C12U A39G, the dissociation constant (Kd) was determined as 6.76 nM.
Under C13G C25G stands 5.76 nM; under C13G C25U, 5.55 nM.
The figure for C13G A67G is 5.62 nM.
On to C13G A67U, for which the Kd was 7.5 nM.
Under G11A U23G stands 5.54 nM; under U10G U61A, 29.9 nM.
In the case of U10G U61G, the Kd was 8.63 nM.
Consider C12U A24G, for which the equilibrium dissociation constant (Kd) is 5.74 nM.
The figure for C13U G34A is 6.99 nM; for C13U A67U it is 3.81 nM; for C12G G42A it is 39.8 nM.
The figure for C13G G54A is 13.8 nM.
Under C13G G54U stands 7.78 nM.
On to G11U G34A, for which the Kd came out at 6.7 nM.
For G11U A67G, the Kd is 6.41 nM.
Under G11U A67U stands 9.06 nM; under C13U A15U, 4.83 nM.
The figure for G11U G16U is 6.7 nM; for G11U G16A it is 6.06 nM.
C13U A24G: the dissociation constant (Kd) was 5.12 nM.
The figure for C12G G26A is 4.12 nM.
The figure for C12G G26U is 5.65 nM.
The figure for C12G U61A is 39.1 nM; for G11U A52U it is 16.5 nM; for G11U A52G it is 3.84 nM.
Consider C12G G54A, for which the dissociation constant (Kd) came out at 18.2 nM.
The figure for C13G C37G is 6.46 nM.
The figure for C13G C37A is 21.7 nM; for C13G C37U it is 10.3 nM; for C13G G45U it is 6.75 nM.
The figure for U10G U60A is 8.76 nM.
Consider U10G U60C, for which the dissociation constant (Kd) stood at 8.47 nM.
As for U10G U60G, the Kd was 6.36 nM.
The figure for C12G A59G is 57.4 nM; for G14A A19G it is 5.88 nM.
Under C12G U47G stands 8.13 nM; under C13A U23G, 5.96 nM.
The figure for C13G A43G is 15.3 nM.
Consider C13G A43U, for which the Kd was 27.8 nM.
In the case of C13A, the equilibrium dissociation constant (Kd) turned out to be 5.28 nM.
The figure for C13G is 4.88 nM.
Regarding C13U, the Kd came out at 4.41 nM.
Under C13G A46U stands 87.3 nM.
Under C13G A46G stands 47.3 nM; under C13G G20A, 7.5 nM; under C13G G20U, 6.39 nM.
As to C12G G55U, the Kd came out at 8.9 nM.
Regarding C12G G55A, the Kd came to 7.66 nM.
The figure for G11U G32A is 6.15 nM.
The figure for C12G C17G is 5.66 nM; for C12G C17U it is 7.01 nM.
Under C13G A21U stands 5.52 nM; under C13G A21G, 4.63 nM; under G11A A67U, 6.87 nM.
Take C12G G20U: the Kd was 7.97 nM.
Under C12G G34A stands 7.36 nM; under C12G G63U, 13.7 nM; under G11U G65U, 7.6 nM.
The figure for G11U G65A is 5.5 nM; for C13G C33U it is 5.79 nM; for C13G C33G it is 6.05 nM.
Under C12G G65U stands 8.23 nM; under C13G C49U, 31.9 nM; under C13G U47G, 6.66 nM.
As for C13G U47A, the Kd worked out at 11.8 nM.
The figure for C13G A31U is 5.78 nM; for C13G A31G it is 7.08 nM; for G11U U29G it is 6 nM.
The figure for G11U U29C is 6.7 nM; for G11U U29A it is 5.62 nM; for C12G A39U it is 25 nM.
For the variant C12G A39G, the Kd came out at 10.3 nM.
With G11U U22G, the dissociation constant (Kd) came out at 6.4 nM.
For C13G A24G, the dissociation constant (Kd) amounted to 5.57 nM.
The figure for C13G A24U is 7.79 nM; for G11U G26A it is 5.08 nM.
Regarding G11U G26U, the Kd was 6.79 nM.
Under C12G A31G stands 7.14 nM; under C12G G56U, 6.08 nM.
Under C13U U22G stands 5.14 nM; under G11A G16U, 6.64 nM; under G11A C17G, 6.96 nM.
For C13U G55A, the equilibrium dissociation constant (Kd) amounted to 5.87 nM.
Under C12G C25G stands 4.47 nM; under C12A A24G, 5.99 nM; under G11A U22G, 6.03 nM.
Under U10G U47G stands 6.24 nM.
The figure for U10G U47A is 10.8 nM; for G11U C50U it is 17.7 nM.
G11C C12G: the Kd is 5.71 nM.
On to G11U U28C, for which the Kd turned out to be 9.24 nM.
The figure for C12G C57U is 6.51 nM; for C13U C57U it is 4.06 nM; for C12G A19G it is 5.93 nM.
Under C12G A24G stands 5.9 nM; under C13G A15U, 6.13 nM.
Under C13G A15G stands 6.03 nM; under C13A A24G, 9.1 nM; under C13G G34U, 5.43 nM.
Take C13G G34A: the Kd is 8.12 nM.
Under C13G C50U stands 14.7 nM; under U10G U29A, 4.58 nM; under U10G U29C, 4.67 nM.
Under U10G U29G stands 5.05 nM; under C13G G26A, 4.79 nM.
Under C13G G26U stands 5.51 nM; under G14A, 4.94 nM.
In the case of C13G U22C, the Kd came out at 4.85 nM.
As for C13G U22G, the equilibrium dissociation constant (Kd) came to 5.27 nM.
The figure for G11U A43G is 45.8 nM; for G11U G62A it is 19.7 nM; for C13G G48A it is 11 nM.
Turning to C13G G48U, the Kd came out at 6.97 nM.
Under C12U G14U stands 8.16 nM.
